Screens: PubChem BioAssay, several laboratories
A3G deaminase – blocks human APOBEC3G single-stranded DNA deamination | recombinant A3G, ssDNA deamination FAM/TAMRA fluorescence | inhibition, % at 20 µM | Q9HC16 | actives 0.28% (n = 330,000);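 active = inhibition of at least 40% at 20 µM, with no more than 30% in the related APOBEC3A deaminase screen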;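 note: plate controls were DMSO wells with A3G for no effect and wells lacking A3G enzyme for full effect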
A3A deaminase – human APOBEC3A DNA deaminase inhibition | actives 0.41% (n = 330,000) | recombinant A3A, FAM/TAMRA ssDNA deamination fluorescence | P31941 | AID 493011 | inhibition, % at 20 µM;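 active = at least 40% inhibition at 20 µM here, with at most 30% in a related deaminase screen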;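 note: plate controls were A3A with DMSO for no effect and wells lacking A3A enzyme for full effect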
Target sequence (P31941 whole entry, looked up): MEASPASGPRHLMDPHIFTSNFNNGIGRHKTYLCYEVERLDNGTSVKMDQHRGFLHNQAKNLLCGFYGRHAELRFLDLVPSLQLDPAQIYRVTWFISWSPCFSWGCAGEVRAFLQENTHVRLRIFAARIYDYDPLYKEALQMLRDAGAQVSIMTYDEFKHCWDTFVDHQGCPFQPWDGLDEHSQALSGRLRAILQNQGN
HCV core dimer – HCV core protein dimerization inhibition; TR-FRET GST/Flag-core106 dimerization, 1536-well; inhibition, % at 5 µM; actives 0.33% (n = 300,000);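 active = inhibition above the mean of all tested compounds plus 3 SD, set per screening campaign, cut at about 45% in these data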
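Assay system – GST-tagged and Flag-tagged HCV core protein residues 1-106 · Quantity – core106 proteins, GST 13.5 nM and Flag 17 nM · Benchmarks – unlabelled core106 and no-GST-core106 wells · Read-out basis – percent inhibition of core106 dimerization signal · Detection – time-resolved FRET, ex 340 nm, em 617 and 671 nm · Schedule – 4 h at 22.5 °C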
ABHD5-PLIN5 inh – ABHD5-PLIN5 protein interaction inhibition. Q00G26+Q8WTS1. Split G. princeps luciferase complementation, luminescence, 4 h. inhibition, % at 4 µM. actives 0.78% (n = 360,000);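 active = inhibition above the mean inhibition across every tested compound plus 3 SD, cut at about 22% in these data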;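 note: 0% = DMSO only wells and the 100% control is not disclosed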
PRMT1 inh – inhibitors of human PRMT1; Q99873; recombinant PRMT1, activity-based probe fluorescence polarization; inhibition, % at 2.79 µM; actives 1.3% (n = 370,000);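 active = inhibition above about 21% made by adding two undisclosed values, limit read from the data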
NS3 helicase inh – blocks Hepatitis C virus NS3 helicase unwinding | NS3 helicase DNA unwinding, Cy5 molecular beacon fluorescence | inhibition, % at 10.9 µM | actives 0.56% (n = 290,000) | AID 1800;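 active = inhibition above the mean of all tested compounds plus 3 SD, set per campaign, cut at about 35% in these data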;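 note: 0% = DMSO wells and 100% = thioflavine S control wells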
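assay system = NS3 helicase fragment of HCV | buffer or medium = MOPS pH 6.5, MgCl2, DTT, Tween20, BSA | timing = 60 min unwinding reaction at 25 °C after ATP addition | signal = Cy5 beacon fluorescence read at start and 1 h | read-out basis = % inhibition of unwinding | control set = low DMSO, high thioflavine S at 110 µM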
ABHD5-PLIN5 conf – confirmation of human ABHD5-PLIN5 interaction inhibitors; inhibition, % at 4 µM; shares compounds with ABHD5-PLIN5 inh; AID 651612; actives 67% (n = 2,200); biochemical ABHD5-PLIN5 interaction, luminescence; in the data active = inhibition above about 23%;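 note: 0% = DMSO vehicle wells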
HNF4 counter – counter-screen for ABHD5-PLIN5 inhibitors: HNF4 split-luciferase; HNF4 dimerization, luminescence, biochemical; shares compounds with ABHD5-PLIN5 inh; inhibition, % at 4 µM; actives 77% (n = 2,200);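 active = mean inhibition across replicate wells exceeding the computed hit threshold, cut at about 13% in these data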;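 note: light from luciferase halves that rejoin when HNF4 fusion proteins dimerize; 0% = DMSO only wells and the 100% control is not given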
Numbers without * were called inactive; x = not tested or not shown. Only some compounds are listed: those with a hit (about 2.9% of all), similar ones and a draw of the others.

SMILES | A3G deaminase | A3A deaminase | HCV core dimer | ABHD5-PLIN5 inh | PRMT1 inh | NS3 helicase inh | ABHD5-PLIN5 conf | HNF4 counter
Cc1ccc(SC2=C(Sc3ccc(C)cc3)C(=O)c3ccccc3C2=O)cc1 | -4 | 3 | 0 | 25* | 18 | 9 | 63* | 12*
O=c1[nH][nH]c2c1[C@H](c1ccc(Cl)cc1)O[C@H](C1CC1)C2 | x | x | x | 23* | 4 | x | 38* | 25*
CCOc1ccc2nc(Cl)c(/C=C/C(=O)c3ccco3)cc2c1 | -8 | -5 | 17 | 34* | 0 | 22 | 93* | 92*
CC1CCCCC1NC(=O)C1CCCN(S(=O)(=O)c2ccc(-n3cnnn3)cc2)C1 (centres undefined) | -11 | -6 | 6 | -6 | 2 | -1 | x | x
c1ccc(-c2nn3c(C4CCCCC4)nnc3s2)nc1 | -1 | 3 | -4 | 8 | -1 | 1 | x | x
COc1ccc(C(C(=O)NC(C)(C)C)n2c(=O)c(-c3ccccc3)nc3ccccc32)cc1 (centres undefined) | x | x | x | -1 | 0 | x | x | x
COc1ccc2ccccc2c1CN1CCN(c2ncc(Cc3ccccc3)cn2)CC1 | x | x | x | x | 2 | x | x | x
COC(=O)C1C=CC(OC2OC(COC(C)=O)C(OC(C)=O)C(OC(C)=O)C2OC(C)=O)n2c(=O)n(-c3ccccc3)c(=O)n21 (centres undefined) | x | x | x | 26* | 4 | x | 18 | 72*
Cc1cc(/C=C2\SC(=Nc3ccccc3)NC2=O)c(C)n1-c1ccc(S(N)(=O)=O)cc1 | -1 | -1 | 63* | 28* | 1 | 5 | 7 | 7
C=CCNC(=O)/C(C#N)=C/c1cc(Br)ccc1OC | -8 | 1 | 1 | 43* | -3 | -4 | 56* | 45*
CC(=O)Oc1c(Br)cc(N(C(C)=O)S(=O)(=O)c2ccccc2)c2ccccc12 | -4 | 3 | -3 | 45* | 12 | 2 | 48* | 14*
COc1cccc(C(=O)N2CCC(C(=O)NCc3ccco3)CC2)c1 | -8 | -1 | -4 | -2 | -3 | 3 | x | x
COc1cc(/C=C/C(=O)c2ccccc2O)cc(OC)c1OC | -9 | -2 | 3 | 52* | 5 | -6 | 90* | 84*
Cc1ccc(C(=O)c2coc3c2C(=O)C(=O)c2ccccc2-3)cc1 | 3 | -10 | 7 | 85* | 0 | 15 | 94* | 65*
COCC(=O)Nc1ccc2c(c1)C(=O)N(C)[C@@H]1CC[C@@H](CC(=O)OC)O[C@H]1CO2 | x | x | x | x | 0 | x | x | x
COC(=O)CC#C[C@H](C)[C@@H](NS(=O)(=O)c1ccc([N+](=O)[O-])cc1)C(C)(C)C | x | x | x | x | 2 | x | x | x
O=C(C1CCN(S(=O)(=O)c2ccc(Cl)cc2)CC1)N1CCC1 | -2 | -2 | -3 | 52* | -2 | x | 1 | -2
O=C1CCc2cc(S(=O)(=O)N3CCCCC3)cc3c2N1CC3 | 10 | 3 | -3 | -6 | 1 | x | x | x
CCOc1ccc(S(=O)(=O)NCc2ccco2)c2ccccc12 | -5 | 0 | 6 | 26* | 4 | 0 | 8 | 7
CCOc1ccc(/C=C/[N+](=O)[O-])c2ccccc12 | -1 | 4 | 0 | 79* | x | 14 | 103* | 108*
Cn1c(-c2ccccc2)c(C(=O)CCl)c2ccccc21 | x | x | x | 24* | 2 | -7 | 37* | 22*
CC(C)N1CCC1(C)C(=O)Nc1ccc(-n2cccc2)cc1 (centres undefined) | x | x | x | -6 | -3 | x | x | x
CC1CN(C2=CC(=O)CCC2)CC(C)O1 (centres undefined) | -8 | -2 | 0 | 31* | 5 | -2 | -4 | 13*
CC1(Cc2ccc(C(F)(F)F)o2)C(=O)Nc2cc(-c3ccc(F)cc3F)ccc21 (centres undefined) | x | x | x | -20 | 10 | x | x | x
Brc1ccc(CN2CCCc3nc(-c4ccccc4)ccc32)cc1 | x | x | x | x | -2 | x | x | x
